Test results published in ChEMBL document CHEMBL1150393, “Evaluation of radiolabeled (hetero)aromatic analogues of N-(2-diethylaminoethyl)-4-iodobenzamide for imaging and targeted radionuclide therapy of melanoma” (J Med Chem, 2008).

Experiments:
[1] = Biodistribution in intestinal content of C57BL/6 mouse bearing mouse B16-F0 cells at 0.74 to 0.92 MBq, iv after 24 hrs; type: ADME, organism-based; conditions: in vivo
Procedure, shortened: (§1)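 Male C57BL6 mice with s.c. left-flank B16-F0 melanoma (5 × 10⁵ cells in PBS). Two mice per time point frozen in liquid nitrogen after CO₂ sacrifice. Eight 40 µm whole-body cryosections per mouse read by multiwire proportional counter. cpm/mm² converted to kBq/g and expressed as %ID/g.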

Liver [2] = assay: Biodistribution in liver of C57BL/6 mouse bearing mouse B16-F0 cells at 0.74 to 0.92 MBq, iv after 6 hrs; type: ADME, organism-based; conditions: in vivo; procedure, shortened: as §1
[3] = Biodistribution in tumor of C57BL/6 mouse bearing mouse B16-F0 cells at 0.74 to 0.92 MBq, iv after 72 hrs; type: ADME, organism-based, Neoplasm; conditions: in vivo
Procedure, shortened: (§2)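 [¹²⁵I]-labelled compound given iv by tail vein (0.1 µmol per mouse) to male C57BL6 mice bearing s.c. B16-F0 flank tumours (5 × 10⁵ cells in PBS). Two mice per time point were killed by CO₂, frozen in liquid nitrogen and cut into 40 µm cryosections, eight slices per mouse. Slice radioactivity was read on a multiwire proportional counter, converted to kBq/g and reported as %ID/g.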

[4] = Ratio of drug level in tumor to liver of C57BL/6 mouse bearing mouse B16-F0 cells at 0.74 to 0.92 MBq, iv after 3 hrs; type: ADME, organism-based; conditions: in vivo
Procedure, shortened: (§3)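 Tumour and organ radioactive concentrations came from whole-body cryosection counting (40 µm slices, eight per mouse, two mice per time) after tail-vein injection of the [¹²⁵I]-labelled compound (0.1 µmol) into male C57BL6 mice bearing s.c. B16-F0 melanoma. Each value is the ratio of the tumour concentration to the organ concentration.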

Muscle tissue = assay: Biodistribution in muscle of C57BL/6 mouse bearing mouse B16-F0 cells at 0.74 to 0.92 MBq, iv after 1 hr; type: ADME, organism-based; conditions: in vivo; procedure, shortened: as §1
[5] = Biodistribution in Stomach content of C57BL/6 mouse bearing mouse B16-F0 cells at 0.74 to 0.92 MBq, iv after 3 hrs; type: ADME, organism-based; conditions: in vivo; procedure, shortened: as §1
[6] = Ratio of drug level in tumor to liver of C57BL/6 mouse bearing mouse B16-F0 cells at 0.74 to 0.92 MBq, iv after 6 hrs; type: ADME, organism-based; conditions: in vivo; procedure, shortened: as §3
Liver [7] = assay: Biodistribution in liver of C57BL/6 mouse bearing mouse B16-F0 cells at 0.74 to 0.92 MBq, iv after 1 hr; type: ADME, organism-based; conditions: in vivo; procedure, shortened: as §1
[8] = Biodistribution in Stomach content of C57BL/6 mouse bearing mouse B16-F0 cells at 0.74 to 0.92 MBq, iv after 1 hr; type: ADME, organism-based; conditions: in vivo; procedure, shortened: as §1
[9] = Ratio of drug level in tumor to lung of C57BL/6 mouse bearing mouse B16-F0 cells at 0.74 to 0.92 MBq, iv after 1 hr; type: ADME, organism-based; conditions: in vivo; procedure, shortened: as §3
Spleen [10] = assay: Biodistribution in spleen of C57BL/6 mouse bearing mouse B16-F0 cells at 0.74 to 0.92 MBq, iv after 6 hrs; type: ADME, organism-based; conditions: in vivo; procedure, shortened: as §2
[11] = Biodistribution in uvea of C57BL/6 mouse bearing mouse B16-F0 cells at 0.74 to 0.92 MBq, iv after 72 hrs; type: ADME, organism-based, Uveal tract; conditions: in vivo; procedure, shortened: as §2
[12] = Ratio of drug level in tumor to liver of C57BL/6 mouse bearing mouse B16-F0 cells at 0.74 to 0.92 MBq, iv after 1 hr; type: ADME, organism-based; conditions: in vivo; procedure, shortened: as §3
[13] = Biodistribution in tumor of C57BL/6 mouse bearing mouse B16-F0 cells at 0.74 to 0.92 MBq, iv after 6 hrs; type: ADME, organism-based, Neoplasm; conditions: in vivo; procedure, shortened: as §2
[14] = Ratio of drug level in tumor to lung of C57BL/6 mouse bearing mouse B16-F0 cells at 0.74 to 0.92 MBq, iv after 3 hrs; type: ADME, organism-based; conditions: in vivo; procedure, shortened: as §3
[15] = Biodistribution in Stomach content of C57BL/6 mouse bearing mouse B16-F0 cells at 0.74 to 0.92 MBq, iv after 6 hrs; type: ADME, organism-based; conditions: in vivo; procedure, shortened: as §1
[16] = Biodistribution in intestinal content of C57BL/6 mouse bearing mouse B16-F0 cells at 0.74 to 0.92 MBq, iv after 1 hr; type: ADME, organism-based; conditions: in vivo; procedure, shortened: as §1
Kidney [17] = assay: Biodistribution in kidney of C57BL/6 mouse bearing mouse B16-F0 cells at 0.74 to 0.92 MBq, iv after 3 hrs; type: ADME, organism-based; conditions: in vivo; procedure, shortened: as §1
Lung [18] = assay: Biodistribution in lung of C57BL/6 mouse bearing mouse B16-F0 cells at 0.74 to 0.92 MBq, iv after 1 hr; type: ADME, organism-based; conditions: in vivo; procedure, shortened: as §1
Thyroid gland [19] = assay: Biodistribution in thyroid of C57BL/6 mouse bearing mouse B16-F0 cells at 0.74 to 0.92 MBq, iv after 3 hrs; type: ADME, organism-based; conditions: in vivo; procedure, shortened: as §2
[20] = Biodistribution in uvea of C57BL/6 mouse bearing mouse B16-F0 cells at 0.74 to 0.92 MBq, iv after 1 hr; type: ADME, organism-based, Uveal tract; conditions: in vivo; procedure, shortened: as §2
Kidney [21] = assay: Biodistribution in kidney of C57BL/6 mouse bearing mouse B16-F0 cells at 0.74 to 0.92 MBq, iv after 1 hr; type: ADME, organism-based; conditions: in vivo; procedure, shortened: as §1
[22] = Biodistribution in tumor of C57BL/6 mouse bearing mouse B16-F0 cells at 0.74 to 0.92 MBq, iv after 1 hr; type: ADME, organism-based, Neoplasm; conditions: in vivo; procedure, shortened: as §2
Blood [23] = assay: Biodistribution in blood of C57BL/6 mouse bearing mouse B16-F0 cells at 0.74 to 0.92 MBq, iv after 1 hr; type: ADME, organism-based; conditions: in vivo; procedure, shortened: as §1
[24] = Biodistribution in Stomach content of C57BL/6 mouse bearing mouse B16-F0 cells at 0.74 to 0.92 MBq, iv after 24 hrs; type: ADME, organism-based; conditions: in vivo; procedure, shortened: as §1
[25] = Biodistribution in gall bladder of C57BL/6 mouse bearing mouse B16-F0 cells at 0.74 to 0.92 MBq, iv after 3 hrs; type: ADME, organism-based; conditions: in vivo; procedure, shortened: as §1
[26] = Biodistribution in uvea of C57BL/6 mouse bearing mouse B16-F0 cells at 0.74 to 0.92 MBq, iv after 3 hrs; type: ADME, organism-based, Uveal tract; conditions: in vivo; procedure, shortened: as §2
Liver [27] = assay: Biodistribution in liver of C57BL/6 mouse bearing mouse B16-F0 cells at 0.74 to 0.92 MBq, iv after 3 hrs; type: ADME, organism-based; conditions: in vivo; procedure, shortened: as §1
[28] = Biodistribution in gall bladder of C57BL/6 mouse bearing mouse B16-F0 cells at 0.74 to 0.92 MBq, iv after 6 hrs; type: ADME, organism-based; conditions: in vivo; procedure, shortened: as §1
[29] = Biodistribution in intestinal content of C57BL/6 mouse bearing mouse B16-F0 cells at 0.74 to 0.92 MBq, iv after 6 hrs; type: ADME, organism-based; conditions: in vivo; procedure, shortened: as §1
Blood [30] = assay: Biodistribution in blood of C57BL/6 mouse bearing mouse B16-F0 cells at 0.74 to 0.92 MBq, iv after 3 hrs; type: ADME, organism-based; conditions: in vivo; procedure, shortened: as §1
[31] = Biodistribution in uvea of C57BL/6 mouse bearing mouse B16-F0 cells at 0.74 to 0.92 MBq, iv after 24 hrs; type: ADME, organism-based, Uveal tract; conditions: in vivo; procedure, shortened: as §2
[32] = Biodistribution in tumor of C57BL/6 mouse bearing mouse B16-F0 cells at 0.74 to 0.92 MBq, iv after 24 hrs; type: ADME, organism-based, Neoplasm; conditions: in vivo; procedure, shortened: as §2
[33] = Biodistribution in tumor of C57BL/6 mouse bearing mouse B16-F0 cells at 0.74 to 0.92 MBq, iv after 3 hrs; type: ADME, organism-based, Neoplasm; conditions: in vivo; procedure, shortened: as §2
[34] = Drug excretion in mouse B16-F0 cells bearing C57BL/6 mouse urine at 0.74 to 0.92 MBq, iv after 72 hrs; type: ADME, organism-based; conditions: in vivo
Procedure, shortened: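 Urine was collected from two B16-F0 tumour-bearing C57BL6 mice for up to 72 h after iv tail-vein injection of the [¹²⁵I]-labelled compound (0.1 µmol). Samples were counted to give cumulative urinary excretion as %ID.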

Thyroid gland [35] = assay: Biodistribution in thyroid of C57BL/6 mouse bearing mouse B16-F0 cells at 0.74 to 0.92 MBq, iv after 72 hrs; type: ADME, organism-based; conditions: in vivo; procedure, shortened: as §2
[36] = Biodistribution in intestinal content of C57BL/6 mouse bearing mouse B16-F0 cells at 0.74 to 0.92 MBq, iv after 3 hrs; type: ADME, organism-based; conditions: in vivo; procedure, shortened: as §1
Lung [37] = assay: Biodistribution in lung of C57BL/6 mouse bearing mouse B16-F0 cells at 0.74 to 0.92 MBq, iv after 3 hrs; type: ADME, organism-based; conditions: in vivo; procedure, shortened: as §1
Spleen [38] = assay: Biodistribution in spleen of C57BL/6 mouse bearing mouse B16-F0 cells at 0.74 to 0.92 MBq, iv after 1 hr; type: ADME, organism-based; conditions: in vivo; procedure, shortened: as §2
Thyroid gland [39] = assay: Biodistribution in thyroid of C57BL/6 mouse bearing mouse B16-F0 cells at 0.74 to 0.92 MBq, iv after 24 hrs; type: ADME, organism-based; conditions: in vivo; procedure, shortened: as §2
Thyroid gland [40] = assay: Biodistribution in thyroid of C57BL/6 mouse bearing mouse B16-F0 cells at 0.74 to 0.92 MBq, iv after 6 hrs; type: ADME, organism-based; conditions: in vivo; procedure, shortened: as §2
Pancreas = assay: Biodistribution in pancreas of C57BL/6 mouse bearing mouse B16-F0 cells at 0.74 to 0.92 MBq, iv after 1 hr; type: ADME, organism-based; conditions: in vivo; procedure, shortened: as §1
[41] = Biodistribution in uvea of C57BL/6 mouse bearing mouse B16-F0 cells at 0.74 to 0.92 MBq, iv after 6 hrs; type: ADME, organism-based, Uveal tract; conditions: in vivo; procedure, shortened: as §2
[42] = Partition coefficient, log P in phosphate buffer solution at pH 7.4; type: physicochemical
Procedure, shortened: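 Shake-flask partition: 50 µM [¹²⁵I]-labelled compound in phosphate buffer pH 7.4 was mixed with 2 mL n-octanol. Each phase was γ-counted, P was taken as the octanol/buffer activity ratio, and log P was reported.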

## CCN(CC)CCNC(=O)c1nc2cc([125I])ccc2[nH]1.Cl.Cl
[1]
  Drug uptake: 3.19 % ID/g
Liver [2]
  Drug uptake: 3.38 % ID/g
[3]
  Drug uptake: 4.5 % ID/g
[4]
  Ratio: 2.26
Muscle tissue
  Drug uptake: 0.55 % ID/g
[5]
  Drug uptake: 17.98 % ID/g
[6]
  Ratio: 2.93
Liver [7]
  Drug uptake: 13.08 % ID/g
[8]
  Drug uptake: 24.46 % ID/g
[9]
  Ratio: 2.86
Spleen [10]
  Drug uptake: 14.97 % ID/g
[11]
  Drug uptake: 7.26 % ID/g
[12]
  Ratio: 1.13
[13]
  Drug uptake: 9.9 % ID/g
[14]
  Ratio: 4.31
[15]
  Drug uptake: 8.62 % ID/g
[16]
  Drug uptake: 105.55 % ID/g
Kidney [17]
  Drug uptake: 4.57 % ID/g
Lung [18]
  Drug uptake: 5.16 % ID/g
Thyroid gland [19]
  Drug uptake: 63.44 % ID/g
[20]
  Drug uptake: 12.87 % ID/g
Kidney [21]
  Drug uptake: 6.9 % ID/g
[22]
  Drug uptake: 14.8 % ID/g
Blood [23]
  Drug uptake: 3.31 % ID/g
[24]
  Drug uptake: 2.32 % ID/g
[25]
  Drug uptake: 160.6 % ID/g
[26]
  Drug uptake: 24.4 % ID/g
Liver [27]
  Drug uptake: 7.15 % ID/g
[28]
  Drug uptake: 38.11 % ID/g
[29]
  Drug uptake: 95.86 % ID/g
Blood [30]
  Drug uptake: 1.33 % ID/g
[31]
  Drug uptake: 10.44 % ID/g
[32]
  Drug uptake: 7.1 % ID/g
[33]
  Drug uptake: 16.1 % ID/g
[34]
  Activity: 17.1%
Thyroid gland [35]
  Drug uptake: 174.73 % ID/g
[36]
  Drug uptake: 72.05 % ID/g
Lung [37]
  Drug uptake: 3.74 % ID/g
Spleen [38]
  Drug uptake: 11.51 % ID/g
Thyroid gland [39]
  Drug uptake: 142.88 % ID/g
Thyroid gland [40]
  Drug uptake: 34.17 % ID/g
Pancreas
  Drug uptake: 6.17 % ID/g
[41]
  Drug uptake: 10.09 % ID/g
[42]
  logD: 1.47
